Drawing on ChEMBL document CHEMBL3124890, “SAR studies on trisubstituted benzimidazoles as inhibitors of Mtb FtsZ for the development of novel antitubercular agents” (J Med Chem, 2013), this text covers IC50 and MIC for 33 compounds.

One assay relates to Vero. The assay is described as follows: Cytotoxicity against Vero cells after 3 days by Alamar Blue assay. Format: cell-based. The note with it: Chlorocebus sabaeus, 72 h. A digest of the protocol: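 Vero (African green monkey kidney epithelial) cells were grown without CO₂ in L15 with antibiotics and heat-inactivated calf serum. Cells in medium with 2X Alamar Blue were added at 1.3×10^4 cells/well to 2-fold serial drug dilutions. Plates were incubated 3 days at 37 °C, and IC50 was calculated per the manufacturer's directions.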

Assay [1] relates to Mycobacterium tuberculosis. The assay is described as follows: […]. It is filed as functional. A digest of the protocol: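 Strains were grown at 37 °C in 7H9 Middlebrook broth with 10% OADC, 0.05% Tween and 0.2% glycerol. Compounds were dissolved in DMSO and serially diluted 2-fold, then bacteria were added. Plates were incubated 6 days at 37 °C, then 24 h more with Alamar Blue. MIC was the lowest concentration (μg/mL) that prevented the colour change. Run in triplicate.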

Converted amounts (≈) assume the structure as drawn.

By IC50 is commonly meant the concentration at which inhibition is half-maximal. Read a low IC50 as higher potency. The MIC is the lowest concentration that inhibits growth of the organism. Low values mean greater potency, high ones weaker potency. In turn, `CCCCOC(=O)Nc1cc2nc(C3CCCCC3)[nH]c2cc1N(CC)CCN(CC)CC` returned a half-maximal inhibitory concentration (IC50) in the assay on Vero above 50 µg/mL. In addition, the minimal inhibitory concentration (MIC) in assay [1] (H37Rv, 144 h) amounted to 50 µg/mL (≈ 109 µM).
For `O=C(Nc1cc2nc(C3CCCCC3)[nH]c2cc1N1CCCC1)OCC(F)(F)F`, in that order: above 100 µg/mL and 0.31 µg/mL (≈ 0.755 µM).
`CCCOCC(=O)Nc1cc2nc(C3CCCCC3)[nH]c2cc1N(C)C` showed an IC50 with Vero below 50 µg/mL. The compound also came in with an MIC in assay [1] (H37Rv, 144 h) of 6.25 µg/mL (≈ 17.4 µM).
For `CCCNC(=O)Nc1cc2nc(C3CCCCC3)[nH]c2cc1N(CC)CC`, in that order: above 100 µg/mL and above 100 µg/mL.
For `CCCCCC(=O)Nc1cc2nc(C3CCCCC3)[nH]c2cc1N(C)C` the same measures were above 100 µg/mL and 1.25 µg/mL (≈ 3.51 µM).
For `CCCCOC(=O)Nc1cc2nc(C3CCCCC3)[nH]c2cc1N(CCC)CCC`, in that order: above 100 µg/mL and 6.25 µg/mL (≈ 15.1 µM).
For `CCN(CC)c1cc2[nH]c(C3CCCCC3)nc2cc1NC(=O)c1ccc(OC(F)(F)F)cc1`, in the assay with Vero, the IC50 is above 100 µg/mL. For the same compound, the MIC in assay [1] (H37Rv, 144 h) is above 100 µg/mL.
Compound `CN(C)c1cc2[nH]c(C3CCCCC3)nc2cc1NC(=O)c1ccc(Br)cc1` registered a concentration for half-maximal inhibition (IC50) with Vero above 100 µg/mL. Further, the minimum inhibitory concentration (MIC) in assay [1] (H37Rv, 144 h) was 0.31 µg/mL (≈ 0.702 µM).
`O=C(Nc1cc2nc(C3CCCCC3)[nH]c2cc1N1CCCC1)OCc1ccccc1` gave an MIC in assay [1] (H37Rv, 144 h) of 3.13 µg/mL (≈ 7.48 µM).
In the case of `CCCc1ccc(C(=O)Nc2cc3nc(C4CCCCC4)[nH]c3cc2N(CC)CC)cc1`, the MIC in assay [1] (H37Rv, 144 h) is above 100 µg/mL.
`CCCc1ccc(C(=O)Nc2cc3nc(C4CCCCC4)[nH]c3cc2N(C)C)cc1` registered a half-inhibitory concentration (IC50) in the assay with Vero above 100 µg/mL. Moreover, the minimum inhibitory concentration (MIC) in assay [1] (H37Rv, 144 h) worked out at 0.63 µg/mL (≈ 1.56 µM).
In the case of `CCCCOC(=O)Nc1cc2nc(C3CCCCC3)[nH]c2cc1N(CC)CC`, the half-maximal inhibitory concentration (IC50) in the assay on Vero was above 100 µg/mL. This compound came in with an MIC in assay [1] (W210, 144 h) of 1.25 µg/mL (≈ 3.23 µM).
As for `CN(C)c1cc2[nH]c(C3CCCCC3)nc2cc1NC(=O)c1ccc(OC(F)F)cc1`, the half-inhibitory concentration (IC50) in the assay on Vero is above 100 µg/mL. 0.31 µg/mL (≈ 0.723 µM) was the least that counted as inhibitory in assay [1] (H37Rv, 144 h) (MIC).
For `CCOCCOC(=O)Nc1cc2nc(C3CCCCC3)[nH]c2cc1N(C)C` the same measures were above 100 µg/mL and 0.31 µg/mL (≈ 0.828 µM).
For `CCCN(CCC)c1cc2[nH]c(C3CCCCC3)nc2cc1NC(=O)c1ccccc1` the same measures were above 100 µg/mL and above 100 µg/mL.
In the assay on Vero, `CCCCCC(=O)Nc1cc2nc(C3CCCCC3)[nH]c2cc1N1CCCC1` displayed an IC50 above 100 µg/mL. This compound gave an MIC in assay [1] (H37Rv, 144 h) of 6.25 µg/mL (≈ 16.3 µM).
The compound `CCN(CC)c1cc2[nH]c(C3CCCCC3)nc2cc1NC(=O)c1ccc(OC(F)F)cc1` yielded a half-inhibitory concentration (IC50) in the assay on Vero above 100 µg/mL. In assay [1] (H37Rv, 144 h), this compound yielded an MIC above 100 µg/mL.
`CN(C)c1cc2[nH]c(C3CCCCC3)nc2cc1NC(=O)c1cccc(Br)c1` gave an IC50 with Vero above 100 µg/mL. The MIC in assay [1] (H37Rv, 144 h) was determined as 3.13 µg/mL (≈ 7.09 µM).
For `CCN(CC)c1cc2[nH]c(C3CCCCC3)nc2cc1NC(=O)c1cccc(Br)c1`, in that order: above 100 µg/mL and above 100 µg/mL.
For the compound `O=C(Nc1cc2nc(C3CCCCC3)[nH]c2cc1N1CCCC1)c1ccc(Br)cc1`, in the assay with Vero, the IC50 is above 100 µg/mL. This compound also gave a minimal inhibitory concentration (MIC) in assay [1] (H37Rv, 144 h) of 1.56 µg/mL (≈ 3.34 µM).
For `O=C(CCc1ccccc1)Nc1cc2nc(C3CCCCC3)[nH]c2cc1N1CCCC1`, in that order: above 100 µg/mL and 12.5 µg/mL (≈ 30 µM).
For `NNC(=O)c1ccncc1` [ISONIAZID], the MIC amounted to 0.013 µg/mL (≈ 0.0948 µM) in assay [1] (H37Rv, 144 h) and 0.01 µg/mL (≈ 0.0729 µM) in assay [1] (W210, 144 h).
As to `CCN(CC)c1cc2[nH]c(C3CCCCC3)nc2cc1NC(=O)c1ccc(Br)cc1`, the IC50 with Vero was above 100 µg/mL. In assay [1] (H37Rv, 144 h), the minimal inhibitory concentration (MIC) was 100 µg/mL (≈ 213 µM).
In assay [1] (H37Rv, 144 h), `CCN(CC)c1cc2[nH]c(C3CCCCC3)nc2cc1NC(=O)c1ccc(OC)cc1` came in with an MIC of 1.56 µg/mL (≈ 3.71 µM).
`CCCCOC(=O)Nc1cc2nc(C3CCCCC3)[nH]c2cc1N(CC)CCN(C)C` yielded a 50% inhibitory concentration (IC50) with Vero above 100 µg/mL. In assay [1] (H37Rv, 144 h), the MIC came out at 100 µg/mL (≈ 233 µM).
For `CN(C)c1cc2[nH]c(C3CCCCC3)nc2cc1NC(=O)c1ccc(F)cc1` the same measures were above 100 µg/mL and 0.63 µg/mL (≈ 1.66 µM).
For `CCCOCC(=O)Nc1cc2nc(C3CCCCC3)[nH]c2cc1N1CCCC1` the same measures were above 100 µg/mL and 12.5 µg/mL (≈ 32.5 µM).
In the assay with Vero, `CCN(CC)c1cc2[nH]c(C3CCCCC3)nc2cc1NC(=O)c1cnccn1` showed a 50% inhibitory concentration (IC50) above 100 µg/mL. Moreover, the MIC in assay [1] (H37Rv, 144 h) stood at 10 µg/mL (≈ 25.5 µM).
For `CCc1ccc(C(=O)Nc2cc3nc(C4CCCCC4)[nH]c3cc2N(CC)CC)cc1`, in that order: above 100 µg/mL and 1.56 µg/mL (≈ 3.73 µM).
In turn, `CN(C)c1cc2[nH]c(C3CCCCC3)nc2cc1NC(=O)c1cccs1` yielded a half-maximal inhibitory concentration (IC50) in the assay with Vero above 100 µg/mL. Besides, the minimal inhibitory concentration (MIC) in assay [1] (H37Rv, 144 h) is 5 µg/mL (≈ 13.6 µM).
With `CCOCCOC(=O)Nc1cc2nc(C3CCCCC3)[nH]c2cc1N(CC)CC`, in the assay with Vero, the concentration for half-maximal inhibition (IC50) is above 100 µg/mL. The same compound had a minimal inhibitory concentration (MIC) in assay [1] (H37Rv, 144 h) of 1.56 µg/mL (≈ 3.88 µM).
In the assay on Vero, `CN(C)c1cc2[nH]c(C3CCCCC3)nc2cc1NC(=O)c1ccco1` registered an IC50 above 100 µg/mL. Also, inhibition of growth in assay [1] (H37Rv, 144 h) (MIC) required 6.25 µg/mL (≈ 17.7 µM).
For `COc1ccc(C(=O)Nc2cc3nc(C4CCCCC4)[nH]c3cc2N2CCCC2)cc1` the same measures were above 100 µg/mL and 6.25 µg/mL (≈ 14.9 µM).
